pIC50: −log10 of the molar value.
Key:
[1] = system: K562; assay: Antiproliferative activity against human K562 cells after 48 hrs by MTT assay; assay type: functional; conditions: K562, 48 h
Procedure, shortened: (§1)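 MTT read-out after 48 h incubation. GI50 taken as the concentration giving 50% growth inhibition relative to untreated controls. Fluorouracil served as positive control.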

[2] = system: SH-SY5Y; assay: Antiproliferative activity against human SH-SY5Y cells after 48 hrs by MTT assay; assay type: functional; procedure, shortened: as §1
[3] = system: AGS; assay: Antiproliferative activity against human AGS cells after 48 hrs by MTT assay; assay type: functional; procedure, shortened: as §1
[4] = Inhibition of PDE4 (unknown origin) using FAM-Cyclic-3',5'-AMP as substrate after 1 hr by fluorescence polarization assay; parameters: species or system Homo sapiens
Procedure, shortened: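 Each compound was tested at nine concentrations spanning 10^-8 to 10^-4 M, with rolipram as positive control. IC50 was obtained by nonlinear regression of the inhibition curves.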

[5] = system: SH-SY5Y; assay: Cell cycle arrest in human SH-SY5Y cells assessed as accumulation at G2/M-phase at 5 uM after 48 hrs by propidium iodide staining based flow cytometry (reference value: 12.13 +/- 0.7%); assay type: functional
[6] = system: SH-SY5Y; assay: Induction of apoptosis in human SH-SY5Y cells assessed as necrotic cells at 10 uM after 48 hrs by Annexin V-FITC/propidium iodide staining based flow cytometry (reference value: 5.06%); assay type: functional
Procedure, shortened: (§2)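 SH-SY5Y cells treated 48 h at 10 or 20 µM, then stained with Annexin V-FITC and propidium iodide and analysed by flow cytometry. Quadrants were scored as live, early apoptotic, late apoptotic and necrotic. DMSO served as control. Values are means of three independent experiments. Significance was tested versus control.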

[7] = system: SH-SY5Y; assay: Induction of apoptosis in human SH-SY5Y cells assessed as early apoptotic cells at 10 uM after 48 hrs by Annexin V-FITC/propidium iodide staining based flow cytometry (reference value: 1.3%); assay type: functional; procedure, shortened: as §2
[8] = system: SH-SY5Y; assay: Induction of apoptosis in human SH-SY5Y cells assessed as live cells at 10 uM after 48 hrs by Annexin V-FITC/propidium iodide staining based flow cytometry (reference value: 89.95%); assay type: functional; procedure, shortened: as §2
[9] = system: SH-SY5Y; assay: Cell cycle arrest in human SH-SY5Y cells assessed as accumulation at G0/G1 phase at 20 uM after 48 hrs by propidium iodide staining based flow cytometry (reference value: 47.67 +/- 1.1%); assay type: functional
[10] = system: SH-SY5Y; assay: Induction of apoptosis in human SH-SY5Y cells assessed as live cells at 20 uM after 48 hrs by Annexin V-FITC/propidium iodide staining based flow cytometry (reference value: 89.95%); assay type: functional; procedure, shortened: as §2
[11] = system: SH-SY5Y; assay: Induction of apoptosis in human SH-SY5Y cells assessed as increase in late apoptotic cells after 48 hrs by Annexin V-FITC/propidium iodide staining based flow cytometry; assay type: functional, cell-based; procedure, shortened: as §2
[12] = system: SH-SY5Y; assay: Cell cycle arrest in human SH-SY5Y cells assessed as accumulation at S-phase at 20 uM after 48 hrs by propidium iodide staining based flow cytometry (reference value: 40.2 +/- 1.8%); assay type: functional
[13] = system: SH-SY5Y; assay: Cell cycle arrest in human SH-SY5Y cells assessed as accumulation at S-phase at 10 uM after 48 hrs by propidium iodide staining based flow cytometry (reference value: 40.2 +/- 1.8%); assay type: functional
[14] = system: SH-SY5Y; assay: Cell cycle arrest in human SH-SY5Y cells assessed as accumulation at G2/M-phase at 10 uM after 48 hrs by propidium iodide staining based flow cytometry (reference value: 12.13 +/- 0.7%); assay type: functional
[15] = system: SH-SY5Y; assay: Cell cycle arrest in human SH-SY5Y cells assessed as accumulation at G2/M-phase at 20 uM after 48 hrs by propidium iodide staining based flow cytometry (reference value: 12.13 +/- 0.7%); assay type: functional
[16] = system: SH-SY5Y; assay: Cell cycle arrest in human SH-SY5Y cells assessed as accumulation at S-phase at 5 uM after 48 hrs by propidium iodide staining based flow cytometry (reference value: 40.2 +/- 1.8%); assay type: functional
[17] = system: SH-SY5Y; assay: Cell cycle arrest in human SH-SY5Y cells assessed as accumulation at G0/G1 phase at 10 uM after 48 hrs by propidium iodide staining based flow cytometry (reference value: 47.67 +/- 1.1%); assay type: functional
[18] = system: SH-SY5Y; assay: Induction of apoptosis in human SH-SY5Y cells assessed as late apoptotic cells at 10 uM after 48 hrs by Annexin V-FITC/propidium iodide staining based flow cytometry (reference value: 3.68%); assay type: functional; procedure, shortened: as §2
[19] = system: SH-SY5Y; assay: Induction of apoptosis in human SH-SY5Y cells assessed as late apoptotic cells at 20 uM after 48 hrs by Annexin V-FITC/propidium iodide staining based flow cytometry (reference value: 3.68%); assay type: functional; procedure, shortened: as §2
[20] = system: SH-SY5Y; assay: Cell cycle arrest in human SH-SY5Y cells assessed as accumulation at G0/G1 phase at 5 uM after 48 hrs by propidium iodide staining based flow cytometry (reference value: 47.67 +/- 1.1%); assay type: functional
[21] = system: SH-SY5Y; assay: Induction of apoptosis in human SH-SY5Y cells assessed as necrotic cells at 20 uM after 48 hrs by Annexin V-FITC/propidium iodide staining based flow cytometry (reference value: 5.06%); assay type: functional; procedure, shortened: as §2
[22] = system: SH-SY5Y; assay: Cell cycle arrest in human SH-SY5Y cells assessed as accumulation at G0/G1-phase after 48 hrs by propidium iodide staining based flow cytometry; assay type: functional
[23] = system: SH-SY5Y; assay: Induction of apoptosis in human SH-SY5Y cells assessed as early apoptotic cells at 20 uM after 48 hrs by Annexin V-FITC/propidium iodide staining based flow cytometry (reference value: 1.3%); assay type: functional; procedure, shortened: as §2

| Structure (SMILES) | GI50 [1] [µM] | GI50 [2] [µM] | GI50 [3] [µM] | pIC50 [4] | also measured |
| --- | --- | --- | --- | --- | --- |
| COc1ccccc1OCCNc1cnn(Cc2ccc(OC)c(-c3cccc(Cl)c3)c2)c(=O)c1Cl | > 100 | > 100 | > 100 | < 4.00 | – |
| O=c1[nH]cc(F)c(=O)[nH]1 [FLUOROURACIL] | 18.5 | 11.9 | 24.6 | – | – |
| COc1ccccc1OCCNc1cnn(Cc2ccc(OC(F)F)c(OC3CCCC3)c2)c(=O)c1Cl | > 100 | > 100 | > 100 | 4.41 | – |
| COc1ccccc1OCCNc1ccc(=O)n(Cc2ccc(OC)c(OC3CCCC3)c2)n1 | 28 | > 100 | > 100 | < 4.00 | – |
| COc1ccc(Cn2nc(NCCOc3ccccc3OC)ccc2=O)cc1Br | > 100 | > 100 | > 100 | 4.36 | – |
| COc1ccccc1OCCNc1cnn(Cc2ccc(OC)c(OC3CCCC3)c2)c(=O)c1Cl | > 100 | 23.3 | > 100 | 4.67 | – |
| COc1ccccc1OCCNc1ccc(=O)n(Cc2ccc(OC(F)F)c(OCC3CC3)c2)n1 | 60.9 | 6.3 | 24.4 | 4.82 | Activity [5]: 12.98%; Activity [6]: 4.6%; Activity [7]: 2.74%; Activity [8]: 85.22%; Activity [9]: 62.61%; Activity [10]: 78.53%; Activity [11]: Dose-dependent effect; Activity [12]: 22.75%; Activity [13]: 33.81%; Activity [14]: 10.59%; Activity [15]: 14.64%; Activity [16]: 34.87%; Activity [17]: 55.6%; Activity [18]: 7.43%; Activity [19]: 10.62%; Activity [20]: 52.15%; Activity [21]: 6.69%; Activity [22]: Dose-dependent effect; Activity [23]: 4.16% |
| COc1ccc(Cn2nc(NCCOc3ccccc3OC)ccc2=O)cc1OC | > 100 | > 100 | > 100 | 4.17 | – |
| COc1ccccc1OCCNc1cnn(Cc2ccc(OC(F)F)c(OCC3CC3)c2)c(=O)c1Cl | 67.6 | > 100 | > 100 | < 4.00 | – |
| COc1ccccc1OCCNc1ccc(=O)n(Cc2ccc(OC)c(OCC3CC3)c2)n1 | 16.6 | 10.5 | 45.8 | < 4.00 | – |
| COc1ccccc1OCCNc1cnn(Cc2ccc(OC)c(OCC3CC3)c2)c(=O)c1Cl | > 100 | 37.9 | > 100 | 4.34 | – |
| COc1ccc(Cn2ncc(NCCOc3ccccc3OC)c(Cl)c2=O)cc1OC | > 100 | 33.1 | > 100 | 4.14 | – |
| COc1ccc(C2CNC(=O)C2)cc1OC1CCCC1 (stereo not given) [ROLIPRAM] | – | – | – | 6.30 | – |
| COc1ccccc1OCCNc1ccc(=O)n(Cc2ccc(OC(F)F)c(OC3CCCC3)c2)n1 | 9.1 | 9.3 | 23.6 | 4.91 | Activity [5]: 10.34%; Activity [6]: 4.48%; Activity [7]: 3.12%; Activity [8]: 84.34%; Activity [9]: 63.55%; Activity [10]: 64.46%; Activity [11]: Dose-dependent effect; Activity [12]: 29.58%; Activity [13]: 30.16%; Activity [14]: 7.74%; Activity [15]: 6.87%; Activity [16]: 36.44%; Activity [17]: 62.1%; Activity [18]: 8.05%; Activity [19]: 18.54%; Activity [20]: 53.22%; Activity [21]: 8.18%; Activity [22]: Dose-dependent effect; Activity [23]: 8.82% |

Reference: ChEMBL document CHEMBL4138132, “Design, synthesis and biological evaluation of substituted aminopyridazin-3(2H)-ones as G0/G1-phase arresting agents with apoptosis-inducing activities” (Eur J Med Chem, 2017)
